Measurements pooled from the literature.
Organism: Staphylococcus aureus
Observed: microbial growth

SMILES	assay	test system	conditions	MIC
Cc1nn(-c2ccccc2)c2c1C(c1cncs1)N(C(=O)c1ccncc1)N2 (centres unmarked)	–	MTCC96	24 h	32 µg/mL
CC(O)CSc1nnc(-c2cc3ccccc3o2)n1-c1ccccc1 (centres unmarked)	–	–	–	2500 µg/mL
CC1(C)S[C@@H]2[C@H](NC(=O)[C@H](N)c3ccccc3)C(=O)N2[C@H]1C(=O)O	–	–	24 h	< 1.25 µM
CO[C@@H]1[C@@H](OC(N)=O)[C@@H](O)[C@H](Oc2ccc3c(O)c(NC(=O)c4ccc(O)c(CC=C(C)C)c4)c(=O)oc3c2C)OC1(C)C	broth dilution	ATCC29213	–	0.25 µg/mL
CC(C)=CCCC(C)=CC1c2c(C)nn(-c3ccccc3)c2NN1C(=O)c1ccncc1 (centres unmarked)	–	MTCC96	24 h	> 100 µg/mL
Cc1[nH]c(C(=O)Nc2ccc(C(=O)NCC(=O)O)cc2N2CC[C@@H](N)C2)c(Cl)c1Cl.Cl	broth dilution	ATCC29213	–	> 32 µg/mL
Cc1ccccc1NC(=O)C=Cc1ccc(O)c(O)c1	broth dilution	FDA209	–	8 µg/mL
CN[C@H](CC(C)C)C(=O)N[C@H]1C(=O)N[C@@H](CC(N)=O)C(=O)N[C@H]2C(=O)N[C@H]3C(=O)N[C@H](C(=O)N[C@H](C(=O)O)c4cc(O)cc(O)c4-c4cc3ccc4O)[C@H](O)c3ccc(c(Cl)c3)Oc3cc2cc(c3O[C@@H]2O[C@H](CO)[C@@H](O)[C@H](O)[C@H]2O[C@H]2C[C@](C)(N)[C@H](O)[C@H](C)O2)Oc2ccc(cc2Cl)[C@H]1O	–	BAA44 MRSA	–	1 µM
Cc1[nH]c(C(=O)Nc2ccc(C(=O)NCC(=O)O)cc2N2CCNCC2)c(Cl)c1Cl.Cl	broth dilution	ATCC29213	–	> 32 µg/mL
CN[C@@H]1[C@@H](O[C@H]2O[C@H](CO)[C@@H](N)[C@H](O)[C@H]2O)OC2C[C@@H](N)[C@@H](O[C@H]3[C@H](O)[C@@H](O)[C@H](N)C[C@@H]3N)OC2[C@@H]1O (some centres unmarked)	–	–	24 h	1.25 to 2.5 µM
Cl.N[C@@H]1CCN(c2cc(C(=O)NCC(=O)O)ccc2NC(=O)c2cc(Br)c(Br)[nH]2)C1	broth dilution	ATCC29213	–	> 32 µg/mL
CC1CCC(C(C)C)C(OC(=O)C=Cc2ccc(O)c(O)c2)C1 (centres unmarked)	broth dilution	FDA209	–	4 µg/mL
C[C@@H]1O[C@@H](OC[C@H]2O[C@@H](Oc3cc(O)c4c(c3)O[C@H](c3ccc(O)cc3)CC4=O)[C@H](O)[C@@H](O)[C@@H]2O)[C@H](O)[C@H](O)[C@H]1O	broth dilution	–	16 h	> 250 µg/mL
CC(C)(C)OC(=O)N[C@H]1CCN(c2cc(C(=O)NCC(=O)O)ccc2NC(=O)c2cc(Br)c(Br)[nH]2)C1	broth dilution	ATCC29213	–	> 32 µg/mL
Cc1nn(-c2ccccc2)c2c1C(c1c[nH]c3ccccc13)N(C(=O)c1ccncc1)N2 (centres unmarked)	–	MTCC96	24 h	> 100 µg/mL
Cc1[nH]c(C(=O)Nc2ccc(C(=O)NCC(=O)O)cc2N2CCN(C(=O)OC(C)(C)C)CC2)c(Cl)c1Cl	broth dilution	ATCC29213	–	> 32 µg/mL
O=C(C=Cc1ccc(O)c(O)c1)OCCc1ccccc1	broth dilution	FDA209	–	16 µg/mL
Cc1nn(-c2ccccc2)c2c1C(c1ccc(Cl)cc1)N(C(=O)c1ccncc1)N2 (centres unmarked)	–	MTCC96	24 h	> 100 µg/mL
CC(O)CSc1nnc(-c2ccccc2)n1-c1ccccc1 (centres unmarked)	–	–	–	2000 µg/mL
C=C/C=C(\C)CC[C@@H]1C[C@@H](O)CC(=O)O1	broth dilution	ATCC6538P	–	256 µg/mL
CC(O)CSc1nnc(-c2cc3c(ccc4ccccc43)o2)n1-c1ccccc1 (centres unmarked)	–	–	–	10000 µg/mL
O=C(O)c1cn(C2CC2)c2cc(N3CCNCC3)c(F)cc2c1=O	–	MTCC96	24 h	0.12 µg/mL
COc1cc(Cc2cnc(N)nc2N)cc(OC)c1OC	broth dilution	FDA209	–	16 µg/mL
Cc1[nH]c(C(=O)Nc2ccc(C(=O)NCC(=O)O)cc2N2CC[C@@H](NC(=O)OC(C)(C)C)C2)c(Cl)c1Cl	broth dilution	ATCC29213	–	> 32 µg/mL
O=C(C=Cc1ccc(O)c(O)c1)Oc1ccccc1	broth dilution	FDA209	–	16 µg/mL
C[C@@H]1O[C@@H](OC[C@H]2O[C@@H](Oc3c(-c4ccc(OCCO)c(OCCO)c4)oc4cc(OCCO)cc(O)c4c3=O)[C@H](O)[C@@H](O)[C@@H]2O)[C@H](O)[C@H](O)[C@H]1O	broth dilution	–	16 h	> 1020 µg/mL
